As a reminder, the EC50 is the concentration that produces a half-maximal response.

SMILES strings stand for the structures. The source made the active and inactive calls.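 The calls were made as follows: active = half-maximal effective dose for blocking growth of human endothelial cells at most 100 µM; inactive = the rest.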 Where only a bound is given, the exact number is not on record here.

Here are results for 95 compounds from PubChem BioAssay AID822 (SRMLSC, 2007).

The subject of the experiment is HUVEC proliferation, viability ATP luminescence. The experiment can be described thus: growth suppression of umbilical vein endothelial cells – cell-based, HUVEC, ATP luminescence, dose response (AID 822).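 Also: cells exposed to compound for 72 h before the ATP read.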 The procedure, abridged: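 Assay system: HUVEC primary endothelial cells, low passage (≤12) | Doses: 0.039–20 µM, 0.2% DMSO | Incubation: 72 h compound exposure at 37 °C | Detection: CellTiter-Glo ATP luminescence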
For `Cc1cccc(NC(=O)c2cc(NC(=O)c3ccco3)ccc2N2CCCCC2)c1`, the EC50 was 13.3 µM. Take `Nc1nc(-c2ccccc2)cc(-c2ccccc2O)n1`: the concentration giving a half-maximal response (EC50) is 12.4 µM. For `CCCCC[n+]1ccn(C2=C([O-])c3ccccc3C(=O)/C2=N\S(=O)(=O)c2ccccc2)c1`, the EC50 is 6.1 µM. `COc1cc2nc(N3CCN(C(=O)c4ccco4)CC3)nc(N)c2cc1OC`: the concentration for a half-maximal effect (EC50) was 11.2 µM. The figure for `CCCCCCn1c(O)c(C=NC2CCCCC2N)c(=O)[nH]c1=O` (stereo not given) is 9.15 µM; for `CCOC(=O)N1CCC(c2cc(=O)n3[nH]c(C)c(-c4ccc(F)cc4)c3n2)CC1` it is 6.46 µM; for `CCc1ccc2c(c1)/C(=C/C(=O)c1cccs1)C(=O)N2` it is 7 µM. With `CN1CCN(c2ccccc2NC(=O)c2cccc(OCc3ccccc3)c2)CC1`, the concentration giving a half-maximal response (EC50) is 10.8 µM. The figure for `CC1(C)Cc2c(c(N3CCOCC3)nc3snc(N)c23)CO1` is 11 µM; for `Cc1ccc(C(=O)Nc2ncc(Cc3ccc(F)cc3)s2)o1` it is 0.277 µM. The figure for `COC(=O)COc1ccc(S(=O)(=O)NCCC2=CCCCC2)cc1` is 10.4 µM; for `O=c1/c(=C/c2ccco2)sc2n1CN(c1cccc(Br)c1)CN=2` it is 15.7 µM. On to `CCc1[nH]nc2c1C(c1ccc(Br)s1)C(C#N)=C(N)O2` (stereo not given), for which the concentration giving a half-maximal response (EC50) is 14 µM. `Oc1ccccc1/C=N/Nc1nccnc1Cl`: the concentration giving a half-maximal response (EC50) is 6.28 µM. The figure for `O=C1C=C(c2ccc(Cl)cc2)C(=O)N1Nc1ccccc1` is 10.7 µM; for `COC(=O)c1c(NC(=O)c2ccco2)sc(C(=O)Nc2ccc(F)cc2)c1C` it is 2.98 µM; for `Cn1cc(/C=N/n2cnc3scc(-c4ccccc4)c3c2=O)c2ccccc21` it is 4.94 µM.

As for `O=C1NCCCC2c3cc(O)c4ccccc4c3OC12N1CCCCC1` (stereo not given), the EC50 was 3.25 µM. The figure for `c1ccc(-c2nc3nonc3nc2-c2ccccc2)cc1` is 3.46 µM; for `CCN(CC)c1ccc2c(c1)oc(=O)c1c(Cl)cc(=O)oc12` it is 2.05 µM.

Regarding `O=C(CSc1nnc(-c2ccccc2O)o1)Oc1ccc(OCc2ccccc2)cc1`, the EC50 is 10.1 µM. Take `COc1ccc(-n2nnnc2S(=O)(=O)CC(=O)N2CCCCC2)cc1`: the EC50 was 7.76 µM. Take `Cc1cccc(-c2nc(CN3CCCC(C(=O)NC4CCCCCC4)C3)c(C)o2)c1` (stereo not given): the 50% effective concentration (EC50) was 10.8 µM. As for `CCOC(=O)c1sc2nc(C(C)C)c3c(c2c1N)CC(C)(C)OC3`, the half-maximal effective concentration (EC50) was 20.8 µM. The figure for `O=C1Nc2ccccc2/C1=C/C(=O)c1cccs1` is 7.52 µM; for `CCc1nc(SCC(=O)Nc2ccc3c(c2)OCCO3)c2oc3ccccc3c2n1` it is 9.5 µM; for `COc1cc(NC(=O)Nc2cccc(Cl)c2)c(OC)cc1NC(=O)CN1CCCCC1` it is 5.49 µM. With `Cc1cccc(N2CCN(C(=O)c3ccc4nc(-c5ccco5)c(-c5ccco5)nc4c3)CC2C)c1` (stereo not given), the EC50 was 9.47 µM. Consider `CCOC(=O)C1=C(N)n2c(s/c(=C/c3ccco3)c2=O)=C(C(=O)OC)C1c1ccco1` (stereo not given), for which the 50% effective concentration (EC50) was 5.98 µM. For the compound `O=C(Nc1nccs1)c1c(O)c2cccc3c2n(c1=O)CCC3`, the EC50 is 20.4 µM.

With `O=c1cc(-c2ccccc2)[nH]n1-c1nc2ccccc2[nH]1`, the concentration for a half-maximal effect (EC50) is 6.25 µM.

Consider `Cc1ccc(NC(=O)c2cc(NC(=O)c3ccco3)ccc2N2CCCCC2)cc1`, for which the EC50 is 17.9 µM. The figure for `COc1ccc(CNC(=O)c2c(N)n(CCCN3CCOCC3)c3nc4ccccc4nc23)cc1` is 10 µM; for `Cc1ccc2c(C)ccc(O)c2n1` it is 7.33 µM; for `CCN(CC(O)Cn1c2ccccc2c2ccccc21)S(=O)(=O)c1ccc(C)cc1` (stereo not given) it is 11.5 µM. The figure for `COC(=O)NC(=C(Cl)Cl)S(=O)(=O)c1ccccc1` is 8.53 µM.

Consider `COC(=O)c1c(C)n(-c2ccc(OC)cc2)c2ccc(O)cc12`, for which the EC50 was 8.97 µM. For `CCN1CCN(c2cc(C)c3cc(NC(=O)c4ccc(OC)c(OC)c4)ccc3n2)CC1`, the EC50 was 13.6 µM. As to `CCOC(=O)C1=C(Cc2ccc(F)cc2)C(=O)c2ccccc2C1=O`, the EC50 is 13.6 µM. The figure for `O=C(Nc1nnc(-c2ccc3c(c2)CCCC3)o1)c1ccc(Cl)cc1Cl` is 2.25 µM; for `CN1C[C@H](CNC(=O)OCc2ccccc2)C[C@@H]2c3cccc4c3c(cn4C)C[C@H]21` it is 8.44 µM; for `CCC(CC)COC(=O)C(C#N)c1nc2ccccc2nc1N1CCN(CC)CC1` (stereo not given) it is 10.2 µM.

As to `COC(=O)C1=C(O)/C(=C\c2ccc(CNC(=O)C(=O)Nc3ccc(C)cc3)o2)N=C1C`, the EC50 is 19.4 µM. Take `c1ccc(CC2CCN(C3=Nc4cccc5cccc3c45)CC2)cc1`: the EC50 was 3.02 µM.

Turning to `O=C(Nc1cccc(-c2nnc(-c3ccccc3)o2)c1)c1ccc(Br)o1`, the EC50 is 9.92 µM. For `COc1ccc(Cc2nc(C(=O)Nc3ccc(Cl)cc3)cs2)cc1`, the 50% effective concentration (EC50) is 19.9 µM. With `O=c1[nH]c(=O)n(Cc2ccccc2)c2nc(-c3ccco3)cc(C(F)(F)F)c12`, the EC50 is 17 µM. Regarding `CCn1c2c(c3cc(Br)ccc31)CCC/C2=N\O`, the EC50 is 15.2 µM.

For `Cc1cc2nc(C3CCN(CC4COc5ccccc5O4)CC3)[nH]c2cc1C` (stereo not given), the EC50 was 19.8 µM. Turning to `CNC(=O)c1ccc(-c2sc3nc(N4CCOCC4)c4c(c3c2N)CCCC4)o1`, the 50% effective concentration (EC50) is 10.5 µM. In the case of `Cc1nn(Cc2ccc(Cl)c(Cl)c2)c(C)c1NC(=O)c1cc(-c2ccc3c(c2)OCO3)on1`, the concentration giving a half-maximal response (EC50) is 1.35 µM. The figure for `COC(=O)CCS(=O)(=O)c1nc(-c2ccccc2)cc(C(F)(F)F)n1` is 9.83 µM; for `O=C(CC1CCCCC1)c1c(O)c2ccccc2oc1=O` it is 4.66 µM; for `CC1=C(C(=O)OC2CCCCCCC2)C(c2cc3c(cc2Br)OCO3)CC(=O)N1` (stereo not given) it is 6.99 µM. The figure for `COc1ccc(CN=C(C)c2c(C(F)(F)F)[nH]n(-c3nc4ccccc4s3)c2=O)cc1` is 5.87 µM; for `CCCCCCn1c(C)nc2c(c1=O)c1nc3ccccc3nc1n2/N=C/c1ccco1` it is 14.5 µM; for `N#C/C(=C/c1ccc(N2CCCCCC2)o1)c1ccc(Cl)cc1` it is 18.3 µM. The figure for `CCCOc1ccc(-c2nc(C#N)c(NCCCn3ccnc3)o2)cc1` is 11.3 µM. As to `Oc1ccc(Nc2nc(-c3ccc4ccccc4c3)cs2)cc1`, the EC50 was 5.83 µM. As for `CCCCCCc1cc2cc(-c3nnc(-c4ccccc4)o3)c(=O)oc2cc1O`, the EC50 is 3.5 µM. Turning to `CCc1ccc(-c2nc(CN3CCC(C(=O)N4CCN(c5ccccn5)CC4)CC3)c(C)o2)cc1`, the EC50 is 14.2 µM. The figure for `CCOC(=O)c1ccccc1Nc1cn(C(C)=O)c2ccccc12` is 11.7 µM; for `CC(C)Cn1c(N)c(C(=O)NCc2cccs2)c2nc3ccccc3nc21` it is 10.5 µM. The figure for `Cn1cc(SCC(=O)Nc2nc3ccccc3s2)c2ccccc21` is 6.29 µM.

On to `CCC(C)(C)NC(=O)C(c1ccc(C)o1)N(Cc1cccs1)C(=O)Cn1nnc2ccccc21` (stereo not given), for which the EC50 was 11.7 µM. The figure for `CCCCN(C)S(=O)(=O)c1ccc(C(=O)Nc2nnc(-c3cccs3)o2)cc1` is 1.69 µM; for `O=C(Nc1ccc(Cl)cc1)N1CCCN(Cc2ccc(F)cc2)C1` it is 12.6 µM; for `COc1ccc(CNC(=O)C(C#N)c2nc3ccccc3nc2N2CCN(C)CC2)cc1` (stereo not given) it is 6.92 µM. With `CCC(C)NC(=O)c1c(N)n(/N=C/c2ccccn2)c2nc3ccccc3nc12` (stereo not given), the EC50 is 9.34 µM. As for `Cc1cccc(Nc2nc(NCc3ccco3)nc(N3CCOCC3)n2)c1`, the half-maximal effective concentration (EC50) was 2.15 µM.

Consider `O=C(CCC1COc2ccccc2O1)Nc1ccc(Cl)cn1` (stereo not given), for which the EC50 was 17.6 µM. Consider `CCOC(=O)c1c(NC(=O)CSc2nc(C)cc(C)c2C#N)sc(C(C)=O)c1C`, for which the concentration giving a half-maximal response (EC50) is 4.87 µM. For `Cc1sc2nc(SCC(=O)C(C)(C)C)n(Cc3ccco3)c(=O)c2c1C`, the concentration giving a half-maximal response (EC50) is 13.9 µM. On to `COc1ccc(Cl)c(N2CCN(CCCNC(=O)Nc3ccc(C)cc3)CC2)c1`, for which the EC50 is 12.3 µM.

Take `CC(C)(C)C1CC=C2C(C#N)=C(N)C(C#N)(C#N)C(c3cccs3)C2C1` (stereo not given): the EC50 is 12.2 µM. The figure for `CCCn1c(Nc2nc3ccccc3n2C)nc2ccccc21` is 3.01 µM; for `CCOc1cc(S(=O)(=O)N2CC=C(c3ccc(F)cc3)CC2)c(OCC)cc1-n1cnnn1` it is 20 µM. The figure for `CSc1nc2c(cnn2-c2ccc(C)c(C)c2)c(=O)[nH]1` is 17.8 µM. With `CN1CCN(c2nc3ccccc3nc2C(C#N)C(=O)OC2CCCCC2)CC1` (stereo not given), the EC50 is 3.87 µM. As for `CN1CCN(c2ccc(NC(=O)c3cccc(OCc4ccccc4)c3)cc2)CC1`, the EC50 was 11.4 µM. The figure for `COC(=O)c1sccc1NC(=O)c1ccc2c(c1)OCO2` is 20.4 µM. The figure for `CCN(CC)CC(=O)Nc1ccc(-c2nc3cc(NC(=O)CN(CC)CC)ccc3o2)cc1` is > 10 µM (inactive); for `CC1CCN(S(=O)(=O)c2ccc(NC(=O)Cn3nnc(-c4ccccc4F)n3)cc2)CC1` it is 6.62 µM. The figure for `Cc1ccc2c(c1)[nH]c1c(N3CCN(Cc4ccccc4)CC3)ncnc12` is 7.57 µM; for `COCc1cc(CN2CCCC2)c(O)c2ncccc12` it is > 10 µM (inactive); for `Cc1cc(C)n(CC(O)Cn2c3ccc(Br)cc3c3cc(Br)ccc32)c(=O)n1` (stereo not given) it is 10.7 µM. `Oc1c(I)cc(Cl)c2cccnc12`: the EC50 is 1.94 µM. The figure for `COc1ccc(NC(=O)/C(Cl)=C(/Cl)S(=O)(=O)Cc2ccccc2)cn1` is 4.48 µM; for `COc1ccc(-c2cc(C(=O)Nc3cc(C)n(Cc4ccc(Cl)cc4)n3)no2)cc1OC` it is 9.64 µM; for `Cc1ccc2[nH]c(=O)c(C3C(C#N)=C(N)Oc4c3ccc3cccnc43)cc2c1` (stereo not given) it is 9.52 µM. The figure for `c1ccc(-c2nccc(-c3ccc(-n4cnc5ccccc54)cc3)n2)cc1` is 14.9 µM. For the compound `Cc1occc1-c1nnc(SCC(=O)NCc2cccs2)n1-c1ccc(F)cc1`, the EC50 is 15.2 µM. Turning to `Cc1oc(-c2ccccc2F)nc1CN1CCC(C(=O)NCCC2=CCCCC2)CC1`, the EC50 was 12.4 µM. The figure for `Cc1ccc2c(c1)c1c(n2CC(O)Cn2c(C)nc3ccccc32)CCCC1` (stereo not given) is 10.6 µM; for `Cc1nn(-c2ccc(Cl)cc2)c2sc(C(=O)N3CCN(c4ccccn4)CC3)cc12` it is 19 µM.
